The record followed here is ChEMBL document CHEMBL1125560, “Synthesis and physicochemical properties of sulfamate derivatives as topical antiglaucoma agents” (J Med Chem, 1992).

For one series, the system named is Oryctolagus cuniculus. The experiment in a line: Compound was evaluated for decrease in intraocular pressure (IOP) (mmHg) at 1 hour postdosing to New Zealand white rabbits with 2% solubility. It is filed as functional, Eye. The gist of the method:
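New Zealand white rabbits, at least six per test, 2–10 experiments. Eyes given one drop of topical anesthetic (proparacaine) before tonometer IOP readings, taken before dosing and at 1 h intervals after. Drug at 2% in 0.5% hydroxyethylcellulose, 50 μL to one eye, vehicle to the other. Value is treated-eye minus control-eye IOP at 1 h, mean.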

The target of another series is Carbonic anhydrase (Bos taurus, UniProt P00921+Q95323+P18915+Q3SZX4). The series is described as follows: Bovine erythrocyte carbonic anhydrase inhibitory activity of the compound.
A short description of series [1]: Solubility in water at pH 5.0. It is filed as physicochemical. The gist of the method: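 Not measured directly. Intrinsic solubility S0 comes from equilibrium solubility in pH 7.4 phosphate buffer (2–4 days, UV read-out). Solubility at pH 5 is then calculated as S = S0(1 + 10^(pKa1−pH) + 10^(pH−pKa2)), using the imidazole and sulfonamide pKa values.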
A short description of series [2]: (§1) Partition coefficient at pH 7.4 between chloroform and water as a measure of lipid solubility. The class given is ADME. The note with it: read-out: pKa1. The gist of the method: (§2)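 Drug dissolved in 0.05 M phosphate buffer, pH 7.4, and shaken with an equal volume of chloroform to equilibrium. Aqueous drug concentration found from carbonic anhydrase inhibitory activity of aqueous samples against a standard curve. Organic concentration obtained by difference. Reported as organic/aqueous concentration ratio.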

A short description of series [3]: Compound was evaluated for partition coefficient at pH 7.4 (CHCl3/buffer). The note with it: octanol/water.
Series [4] can be described thus: Intrinsic solubility of the compound. As to conditions: read-out: S. It is filed as ADME. The gist of the method: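 Compound equilibrated 2–4 days in pH 7.4 phosphate buffer in sealed rotating tubes, amount tripled if all dissolved. pH and concentration then measured: solution filtered (0.2 μm), diluted, concentration read by UV spectrum. Intrinsic solubility S0 derived from S = S0(1 + 10^(pKa1−pH) + 10^(pH−pKa2)).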

A short description of series [5]: as §1.
The nature of series [6]: Partition coefficient of the compound at pH 7.4 between chloroform and water as a measure of lipid solubility. The note with it: read-out: pKa2. It is filed as ADME. In short, it runs like this: as §2

In the series on Oryctolagus cuniculus, `Cl.NS(=O)(=O)OCCOc1cccc(-n2ccnc2)c1` displayed an IOP of 2.3 mmHg. Further, the IC50 against Carbonic anhydrase was determined as 69 nM. Besides, the figures for the solubility in series [1] and in series [4] were 1500 µg/mL and 250 µg/mL, respectively. In addition, the pKa in series [2] amounted to 5.71; in series [5] it was 8.91. This molecule also displayed a Partition coefficient in series [3] of 2.2.

In the series on Oryctolagus cuniculus, `CC(=O)Nc1nnc(S(N)(=O)=O)s1.Cl` yielded an IOP of 0 mmHg. Moreover, the solubility in series [1] is less than 710 µg/mL.

The molecule `Cl.NS(=O)(=O)OCCCOc1ccc(-n2ccnc2)cc1` gave an IOP in the series with Oryctolagus cuniculus of 0 mmHg. Besides, the values for the pKa in series [6] and in series [2] were 9.22 and 6.09, respectively. Also, on Carbonic anhydrase, the IC50 is 250 nM. For the same molecule, the values for the solubility in series [1] and in series [4] were 1600 µg/mL and 120 µg/mL, respectively. This molecule returned a Partition coefficient in series [3] of 5.5.

The molecule `Cl.NS(=O)(=O)OCCOc1ccc(-n2ccnc2)cc1` gave an IOP in the series on Oryctolagus cuniculus of 2.5 mmHg. This molecule also gave an IC50 on Carbonic anhydrase of 23 nM. The solubility in series [1] worked out at 7400 µg/mL; in series [4], 700 µg/mL. For the same molecule, the pKa in series [2] came to 5.98; in series [5], 9.05. In series [3], this molecule had a Partition coefficient of 1.5.

In turn, `Cc1cn(-c2cccc(OS(N)(=O)=O)c2)cn1.Cl` displayed a concentration for half-maximal inhibition (IC50) against Carbonic anhydrase of 94 nM. In addition, the solubility in series [1] amounted to 6300 µg/mL; in series [4], 470 µg/mL. Also, the pKa turned out to be 6.09 in series [2] and 8.08 in series [5]. In series [3], this molecule showed a Partition coefficient of 0.73.

Molecule `Cl.NS(=O)(=O)Oc1cccc(-n2ccnc2)c1` gave an IOP with Oryctolagus cuniculus of 1.5 mmHg. Moreover, the IC50 against Carbonic anhydrase was 42 nM. Besides, the solubility turned out to be 38000 µg/mL in series [1] and 11000 µg/mL in series [4]. For the same molecule, the figures for the pKa in series [2] and in series [5] were 5.4 and 9.05, respectively. For the same molecule, the Partition coefficient in series [3] came out at 0.28.

In the case of `Cl.NS(=O)(=O)Oc1ccc(-n2ccnc2)cc1`, the IOP in the series on Oryctolagus cuniculus was 1.3 mmHg. Moreover, the IC50 at Carbonic anhydrase was 120 nM. The solubility in series [1] worked out at 1000 µg/mL; in series [4] it was 230 µg/mL. Moreover, the pKa in series [2] is 5.54; in series [5], 8. The molecule also had a Partition coefficient in series [3] of 0.16.

In the case of `Cc1nccn1-c1cccc(OCCOS(N)(=O)=O)c1.Cl`, the IOP in the series on Oryctolagus cuniculus is listed as 1.7 mmHg. For the same molecule, the pKa worked out at 8.99 in series [6] and 6.9 in series [2]. The molecule further had an IC50 at Carbonic anhydrase of 77 nM. Further, the solubility in series [1] came out at 114000 µg/mL; in series [4], 1400 µg/mL. In series [3], this molecule registered a Partition coefficient of 1.1.

Turning to `Cc1cn(-c2cccc(OCCOS(N)(=O)=O)c2)cn1.Cl`, the IC50 at Carbonic anhydrase was determined as 210 nM. Besides, the solubility in series [1] amounted to 4900 µg/mL; in series [4], 220 µg/mL. The results for the pKa in series [2] and in series [5] were 6.34 and 8.96, respectively. This molecule showed a Partition coefficient in series [3] of 4.6.

In the series on Oryctolagus cuniculus, `Cc1nccn1-c1cccc(OS(N)(=O)=O)c1.Cl` had an IOP of 0 mmHg. Moreover, the IC50 on Carbonic anhydrase was 50 nM. The solubility in series [1] amounted to 100000 µg/mL; in series [4], 3300 µg/mL. Also, the pKa in series [2] was found to be 6.47; in series [5], 7.99. In addition, the Partition coefficient in series [3] stood at 0.18.

The term IC50 denotes the concentration at which inhibition is half-maximal.
